The values below come from PMC4871731 (Nature chemical biology, 2016).

Peptide text beside a SMILES is read from it. * marks the point of attachment. Cbz = O=C(OCc1ccccc1)*

The target of test [1] is T1, human CLRN1^N48K (Homo sapiens, UniProt P58418, N48K).
T1 sequence (P58418 1-232 N48K): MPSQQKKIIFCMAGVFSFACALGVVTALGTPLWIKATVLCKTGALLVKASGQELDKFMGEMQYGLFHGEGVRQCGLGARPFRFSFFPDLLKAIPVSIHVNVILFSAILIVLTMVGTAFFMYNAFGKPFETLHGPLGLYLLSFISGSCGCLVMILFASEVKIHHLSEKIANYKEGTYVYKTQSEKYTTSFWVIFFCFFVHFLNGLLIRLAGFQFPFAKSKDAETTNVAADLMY
Put plainly: Effect of HSP90 inhibition on CLRN1N48K expression. Particulars: D6 cells, 17-AAG 20 µM applied alone. The format is cell-based. Summed up: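 D6 cells were treated for 24 h with 20 µM 17-AAG, test compound (2.90 µM), 50 nM bortezomib, or DMSO vehicle. In one arm, cells were pre-incubated 6 h with 17-AAG before test compound was added for 24 h. Cells were then harvested for CLRN1N48K immunoblotting.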

The target in test [2] is T1, human CLRN1^N48K. Briefly: Combined treatment with cycloheximide and washout. The format is cell-based. Particulars: for levels of CLRN1^N48K after 6 h treatment (T0): D6 cells, vs DMSO, bortezomib 50 nM, MG132 50 µM, O03 16.8 µM. Summed up: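 D6 cells at 70% confluency were treated 6 h with bortezomib (50 nM), MG132 (50 µM) or test compound (16.8 µM); […]. Cells were then cultured 6 h more in 100 µM cycloheximide with or without the same agent. In the washout arm, compound-pretreated cells were washed and held 6 h in cycloheximide without compound. Read-out was CLRN1N48K by immunoblot.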

The subject of test [3] is CLRN1 mRNA. Put plainly: Reverse transcription and quantitative PCR in D6 cells. The format is cell-based, human. Particulars: 24 h, O03 16.8 µM, bortezomib 50 nM. Summed up: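 D6 cells at 70% confluency were treated in triplicate for 24 h with 50 nM bortezomib, 16.8 µM test compound, or 0.25% DMSO. Total RNA was isolated with TRIzol. 5 µg RNA was DNase I-treated and reverse-transcribed with M-MLV using a mix of dT12, dT15 and dT18 primers (10 µM each), followed by quantitative PCR.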

The target of test [4] is T1, human CLRN1^N48K. Briefly: Automated HTS, D6 cell-based immunofluorescence assay. Particulars: D6 cell line, 25 nM. The method, boiled down: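 Primary screen of about 50,000 library compounds. Cells were fixed in 4% formaldehyde for 20 min, washed with PBST and stained with anti-HA for 90 min at room temperature. Fluorescence intensity per cell area came from six images per well and was normalised per plate to bortezomib and untreated controls to give percent activity.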

Test [5] deals with DsRed-Express-DR (reporter for proteasome-mediated protein degradation). Put plainly: Dual color. The format is cell-based. Particulars: 16.8 µM test compound or 50 nM bortezomib, 24 h, vs no treatment. The method, boiled down:
(§1)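 Cell line stably co-expressing CLRN1N48K-Venus-1D4 and DsRed-Express-DR, grown to 70% confluency. Treatment was 16.8 µM test compound in triplicate for 24 h, with 50 nM bortezomib as positive and DMSO as negative control. Cells were fixed in 4% formaldehyde, washed with PBS and imaged by inverted fluorescence microscopy. Venus and DsRed intensities were quantified in 15 equal-sized cell-containing regions per well, three wells per treatment.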

In test [6] the target is T1, human CLRN1^N48K. Put plainly: Immunoblotting of CLRN1N48K in D6 cells. The format is cell-based. Particulars: 24 h, O03 16.8 µM, B03 16.8 and 1.68 µM, bortezomib 50 nM. Summed up:
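D6 cells at 70% confluency were treated for 24 h with bortezomib (50 nM) or test compounds at 16.8 µM (one also at 1.68 µM), with DMSO at 0.25% (v/v) final. Lysates were then immunoblotted for CLRN1N48K.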

Test [7] relates to human CLRN1^N48K-Venus. Briefly: Dual color. The format is cell-based. Particulars: 16.8 µM test compound or 50 nM bortezomib, 24 h, vs no treatment. The method, boiled down: as §1

As for `C=CCNC1=C2C[C@@H](C)C[C@H](OC)[C@H](O)[C@@H](C)/C=C(\C)[C@H](OC(N)=O)[C@@H](OC)/C=C\C=C(/C)C(=O)NC(=CC1=O)C2=O` [17-AAG, 17-N-allylamino-17-demethoxygeldanamycin], the “amount of CLRN1^N48K” value in test [1] is listed as “did not alter the amount of CLRN1^N48K”.

Regarding `CC(C)C[C@@H](C=O)NC(=O)[C@H](CC(C)C)NC(=O)[C@H](CC(C)C)NC(=O)OCc1ccccc1` [MG132] (Cbz-Leu-Leu-Leu-aldehyde), the “levels of CLRN1^N48K after 6 h treatment (T0)” value in test [2] is given as “increased levels of CLRN1^N48K”.

Consider `CC(C)C[C@H](NC(=O)[C@H](Cc1ccccc1)NC(=O)c1cnccn1)B(O)O` [bortezomib], for which, in test [3], the “CLRN1^N48K mRNA level” value is “not affected”. Besides, the “amount of CLRN1^N48K” value in test [4] was “increased amount”. Also, the DsRed fluorescence result in test [5] was “increased both Venus and DsRed”. The “CLRN1^N48K level by immunoblotting” value in test [6] is listed as “increased dramatically”. For the same molecule, the Venus fluorescence result in test [7] is “increased both Venus and DsRed”. The “stability of CLRN1^N48K after washout” value in test [2] (6 h compound, washout, then 6 h with cycloheximide without compound) was “effective in stabilizing and protecting CLRN1^N48K from degradation”. In addition, the “levels of CLRN1^N48K after 6 h treatment (T0)” value in test [2] is recorded as “increased levels of CLRN1^N48K”.

Regarding `C[C@@H]1C[C@@H]([C@H](O)CC2CC(=O)NC(=O)C2)C(=O)[C@@H](C)C1` [cycloheximide], in test [2] (100 µM cycloheximide), the “synthesis of CLRN1^N48K” value was “confirmed to inhibit the synthesis of CLRN1^N48K”.
